This is an account of results in PubChem BioAssay AID504382 (The Scripps Research Institute Molecular Screening Center, 2011).

Each structure is given as a SMILES string. The whole screen tested about 2,500 compounds, of which about 460 (18%) were called active.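 Rule for the calls: active = mean activation above a cutoff of low control average plus 3 SD from the earlier screen (cut at about 12% in these data); inactive = the rest.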 These entries were drawn from the full list.

The assay can be described thus: compound fluorescence interference without thin filaments, confirmation, artefact control for cardiac RTF calcium sensitizer project, biochemical (AID 504382). Particulars: IANBD fluorescence interference counterscreen, buffer, EC20 Ca2+; at 7.2 µM; stronger effect = higher value; scaled: EC20 calcium 0, EC100 calcium 100. Summed up: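 Medium: MOPS buffer, 190 mM, with KCl, MgCl2, EGTA, NTA, DTT, pH 7.20; Dosing: one dose of 7.2 µM, 0.7% DMSO; Probe or stimulus: calcium at EC20 level, 0.472 mM final; Incubation: 15 min, 25 °C; Evaluation: compound fluorescence interference relative to control well signal range; Signal: fluorescence, 480/540 nm.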
Regarding `O=C(CN1CCN(c2ccccc2)CC1)Nc1cccc(C(F)(F)F)c1`, the fluorescence artifact activation was 0.02% (inactive).

Consider `CC(C)(C)C(=O)c1sc2nc(-c3cccs3)cc(C(F)(F)F)c2c1N`, for which the fluorescence artifact activation is 0.13% (inactive).

Consider `O=C1NC(c2ccccc2)=C(c2nc3ccccc3s2)C(c2ccc(O)cc2)N1` (stereo not given), for which the fluorescence artifact activation was -0.03% (inactive).

Consider `CC1CN(c2ccc(NS(=O)(=O)c3ccccc3)cc2C(=O)O)CC(C)O1` (stereo not given), for which the fluorescence artifact activation was 31.9% (active).

Regarding `CCOC(=O)Cn1c(=NC(=O)c2cc(-c3cccs3)nc3ccccc23)sc2cc(S(N)(=O)=O)ccc21`, the fluorescence artifact activation was -0.11% (inactive).

As to `Cc1oc(-c2cc3c(cc2Cl)OCO3)nc1CN1CCCC(C(=O)N2CCOCC2)C1` (stereo not given), the fluorescence artifact activation is 190% (active).

`CCC1(C)COC(c2ccc(OC)c(OC)c2)OC1` (stereo not given): the fluorescence artifact activation was 0.06% (inactive).

Turning to `O=C(COc1ccc(Cl)cc1)NCc1ccccc1`, the fluorescence artifact activation is 0.08% (inactive).

As to `CCOC(=O)Cc1csc(CC(N)=O)n1`, the fluorescence artifact activation is 2.47% (inactive).

Take `N#Cc1c(NC(=O)/C=C/C(=O)O)sc2c1CCN(Cc1ccccc1)C2`: the fluorescence artifact activation is 0.08% (inactive).

For the compound `COc1ccc(CNc2oc(COc3ccccc3)nc2C#N)cc1`, the fluorescence artifact activation was 21.9% (active).

As for `O=C(O)c1cc(NCc2ccc(F)cc2)ccc1N1CCOCC1`, the fluorescence artifact activation is 18.7% (active).

With `COc1ccccc1N=Cc1c(C)c(C#N)c2[nH]c3ccccc3n2c1=O`, the fluorescence artifact activation was -0.03% (inactive).

Consider `CCN(CC)c1ccc(-c2sc(Nc3ccccc3)n[n+]2-c2ccc(F)cc2)cc1`, for which the fluorescence artifact activation was 3.87% (inactive).

In the case of `COc1cc(Cl)c(S(=O)(=O)NCc2ccccn2)cc1Cl`, the fluorescence artifact activation was -0.05% (inactive).

In the case of `CCN(c1ccc(N=Cc2c(O)n(Cc3ccc(OC)cc3)c(=O)c3ccccc23)cc1)C(C)C`, the fluorescence artifact activation was 2.13% (inactive).

Turning to `CSc1ccc(Cl)c(C(=O)NNC(=O)c2csc(N3CCOCC3)n2)c1`, the fluorescence artifact activation is 2.41% (inactive).

On to `CC(C)(Cc1cccc(CC(C)(C)C(=O)O)c1)C(=O)O`, for which the fluorescence artifact activation was 0.07% (inactive).

`Cc1ccc(C(=O)NCC(=O)OCC(=O)c2ccc(Cl)s2)cc1`: the fluorescence artifact activation was 77.8% (active).

In the case of `COc1ccc(S(=O)(=O)Nc2cc(C)on2)cc1`, the fluorescence artifact activation is 26.7% (active).

As for `O=C(Nc1cnn(Cc2c(Cl)cccc2Cl)c1)C(c1ccccc1)c1ccccc1`, the fluorescence artifact activation was -0.07% (inactive).

With `Oc1cccc(Nc2nc(O)c(/C=C3\C=Nc4ccccc43)s2)c1`, the fluorescence artifact activation is 43% (active).

For `COc1ccc(/C=N/N=C2/CC(C)(C)Cc3n[nH]c(=O)cc32)cc1`, the fluorescence artifact activation was 357% (active).

As to `CN(Cc1ccccc1)C(=O)c1cccc(N2C(=O)NC3CC2(C)Oc2ccccc23)c1` (stereo not given), the fluorescence artifact activation is 14.2% (active).

With `COc1ccccc1NS(=O)(=O)c1cc(NC(=O)CCNC(C)=O)ccc1N1CCCCC1`, the fluorescence artifact activation is 0.74% (inactive).

For the compound `O=C(Nc1nccs1)C1CCN(S(=O)(=O)c2ccccc2)CC1`, the fluorescence artifact activation was 461% (active).

In the case of `Nc1c(C(=O)C2CC2)sc2nc(-c3cccs3)cc(C(F)(F)F)c12`, the fluorescence artifact activation is 3.83% (inactive).

As for `CCN(CC)c1ccc(C=C2SC(=S)NC2=O)cc1`, the fluorescence artifact activation was 19.1% (active).

For the compound `COc1cc([C@@H]2[C@H]3CN(C)CC=C3C(C#N)=C(N)C2(C#N)C#N)cc2c1OCO2`, the fluorescence artifact activation is 0.14% (inactive).

With `O=C1c2cccc3c(N4CCCCC4)ccc(c23)C(=O)N1c1ccccc1O`, the fluorescence artifact activation was -0.03% (inactive).

For the compound `C#Cc1ccc([C@@H]2C=C(C(=O)OCC=C)O[C@H](OCCCCO)C2)cc1`, the fluorescence artifact activation was 0.21% (inactive).

On to `CNc1ccccc1C(C)(C)c1cc(C)[nH]n1`, for which the fluorescence artifact activation was 3.66% (inactive).

With `COc1cccc2c1OC1(C)CC2NC(=O)N1Cc1ccccc1` (stereo not given), the fluorescence artifact activation is 1.11% (inactive).

For `COc1ccc(-c2nn(CCC(=O)O)cc2/C=C2\SC(N)=NC2=O)cc1`, the fluorescence artifact activation is 0% (inactive).

Take `COc1ccc(S(=O)(=O)N2CCC(C(=O)NC(C)CCc3ccccc3)CC2)cc1` (stereo not given): the fluorescence artifact activation is -0.01% (inactive).

For `CCN1CCN(Cc2c(O)ccc3c2O/C(=C\C=C\c2ccccc2OC)C3=O)CC1`, the fluorescence artifact activation was 1.64% (inactive).

Consider `N/C(COc1cc(Cl)cc(Cl)c1)=N\O`, for which the fluorescence artifact activation was 21.9% (active).

As to `CN(C)c1ccc(/C=C/c2cc[n+](C)cc2)cc1`, the fluorescence artifact activation was 14.5% (active).

In the case of `Nc1ccc2c3c(cccc13)C(=O)N(c1ccccc1)C2=O`, the fluorescence artifact activation is 0.18% (inactive).

For `COc1ccc(C(=O)c2sc3nc(C)cc(-c4cccs4)c3c2N)cc1`, the fluorescence artifact activation is 6.39% (inactive).

With `Cc1cc(S(=O)(=O)Nc2c(C)nn(C)c2C)c(Cl)cc1Cl`, the fluorescence artifact activation is 0.08% (inactive).

For `CCOC(=O)c1cnc2c(C)c(Cl)ccc2c1N1CCOCC1`, the fluorescence artifact activation is 28.3% (active).

As for `Cc1ncn(C23CC4CC(CC(C4)C2)C3)n1`, the fluorescence artifact activation is 0% (inactive).

With `Cc1cc(C(=O)NNC(=S)NCc2ccccc2)cs1`, the fluorescence artifact activation is -0.07% (inactive).

As for `Cc1ccc(S(=O)(=O)NCCCCCC(=O)Nc2ccccc2C)cc1`, the fluorescence artifact activation is 8.11% (inactive).

Turning to `CCOC(=O)CC(=O)CSc1nc(-c2ccc3c(c2)OCO3)cc(C(F)(F)F)c1C#N`, the fluorescence artifact activation is 0.09% (inactive).

In the case of `CN(C)c1ccc(/C=C/C(=O)c2c(O)c3ccccc3oc2=O)cc1`, the fluorescence artifact activation was 1.4% (inactive).

Turning to `N#C/C(=C\c1ccccn1)c1nc2ccccc2s1`, the fluorescence artifact activation is 0.06% (inactive).

On to `CCO[C@@H]1OC(C(=O)O)=C[C@H](c2coc3ccccc3c2=O)[C@H]1CCCO`, for which the fluorescence artifact activation was 1.71% (inactive).

As for `CN1/C(=C\C=C2/SC(=S)N(CC(=O)O)C2=O)C(C)(C)c2ccccc21`, the fluorescence artifact activation is 0.11% (inactive).

For the compound `COc1c(O)cccc1-c1nnn(CCC(=O)OCC(=O)c2ccccc2)n1`, the fluorescence artifact activation is 10.9% (inactive).

In the case of `CC(=O)Nc1sc(/C(C#N)=C/c2ccc(Cl)c(Cl)c2)nc1-c1ccc(C)cc1`, the fluorescence artifact activation is -0.03% (inactive).

With `CCc1ccc(/C=C2/C(=O)N(C)C(=S)N2CC(=O)OC)s1`, the fluorescence artifact activation is 2.56% (inactive).

For `Cn1cccc1/C=C1\SC(=S)N(NC(=O)c2ccc(Cl)cc2)C1=O`, the fluorescence artifact activation is 0.86% (inactive).

Regarding `COc1ccc(/C=C2/SC(c3ccc(C)cc3)=NC2=O)cc1OC`, the fluorescence artifact activation was 6.74% (inactive).

With `CCCN1CC=C2C(C#N)=C(N)C(C#N)(C#N)C(c3cccc(OC)c3OC)C2C1` (stereo not given), the fluorescence artifact activation was 0.1% (inactive).

Take `NC(N)=NCc1cccc(I)c1`: the fluorescence artifact activation was 0.57% (inactive).

In the case of `COc1ccc(/C=C/C=C2\N=C(SC)SC2=O)cc1`, the fluorescence artifact activation is -0.02% (inactive).

For `Cc1ccc(C(=O)N(C)CC(=O)Nc2cccc(F)c2)cc1S(=O)(=O)N1CCCCC1`, the fluorescence artifact activation was 0.72% (inactive).

On to `CCc1ccc(C(=O)NNc2cc(Cl)ccc2Cl)cc1`, for which the fluorescence artifact activation was 0.03% (inactive).

On to `COc1ccccc1N1C(=O)c2cccc3c(N(C)CCO)ccc(c23)C1=O`, for which the fluorescence artifact activation is 0.41% (inactive).

For `O=C(CC1C(=O)N(c2ccc(Cl)cc2)C(=S)N1CCc1ccncc1)Nc1ccc(F)cc1` (stereo not given), the fluorescence artifact activation is -0.02% (inactive).

Take `N#Cc1cc(C(=O)c2cc(F)ccc2O)cn(-c2nccs2)c1=O`: the fluorescence artifact activation is 0.01% (inactive).

For `Fc1ccc(-c2nnc(-c3ccc(Cl)cc3Cl)o2)cc1`, the fluorescence artifact activation was 12.9% (active).

Regarding `COc1cccc2c1C(=O)c1c(O)c3c(c(O)c1C2=O)C[C@@](O)(C(=O)CO)C[C@@H]3O[C@H]1C[C@H](N)[C@H](O)[C@H](C)O1`, the fluorescence artifact activation was -0.07% (inactive).

As to `CCOc1ccccc1C1C(C#N)=C(N)SC(N)=C1C#N`, the fluorescence artifact activation is 0.08% (inactive).

In the case of `O=C1c2ccccc2-c2onc3ccc(N4CCCC4)c1c23`, the fluorescence artifact activation is 0.15% (inactive).

Take `CC(=O)N(c1ccccc1)C1SC(=O)N(c2ccccc2)C1=O` (stereo not given): the fluorescence artifact activation was 0.05% (inactive).

Regarding `COc1ccc(NC(=O)C2CC2)cc1OC1CCCC1`, the fluorescence artifact activation was 0.04% (inactive).

For the compound `CC1(C)CC(=O)C(CC2CCCCC2=O)C(=O)C1` (stereo not given), the fluorescence artifact activation was 0.76% (inactive).

`O=C(Nc1ccc2c(c1)OCCO2)c1cccc(Cl)c1Cl`: the fluorescence artifact activation is 13.6% (active).

For the compound `CN(C)c1ccc(/C=C/c2cc[n+](C)c3ccccc23)cc1`, the fluorescence artifact activation is 0.06% (inactive).

On to `Cc1ccccc1-c1noc(-c2cccs2)n1`, for which the fluorescence artifact activation is 5.07% (inactive).

Regarding `O=C(Nc1ccccc1F)C(=Cc1sc(N2CCOCC2)nc1-c1ccccc1)C(=O)Nc1ccccc1F`, the fluorescence artifact activation was 0.15% (inactive).

`CC(=O)C1=C(C)N(CC2CC2)C(=O)N[C@H]1c1ccc(Br)cc1`: the fluorescence artifact activation was 36.6% (active).

Regarding `COC(=O)Cc1ccc(NC(=S)NCCCN2CCOCC2)cc1`, the fluorescence artifact activation was -0.02% (inactive).

For `CCOC(=O)c1c(-c2ccccc2)csc1NC(=O)/C(C#N)=C/c1ccc(O)c(OC)c1`, the fluorescence artifact activation was 6.3% (inactive).

`C=CCOc1ccccc1CNc1cccc(F)c1`: the fluorescence artifact activation was 1.22% (inactive).

On to `CCOC(=O)C1=C(C)N(CCCCCC(=O)O)C(=O)NC1c1ccccc1Cl` (stereo not given), for which the fluorescence artifact activation is 0.06% (inactive).

As to `O=C(Nc1nc2c(s1)CN(Cc1ccccc1)CC2)c1cccc(S(=O)(=O)N2CCc3ccccc32)c1`, the fluorescence artifact activation was -0.03% (inactive).

Take `O=C1c2c(O)cc(O)cc2O[C@@]12c1c(cc(O)c3c1O[C@H](c1ccc(O)cc1)[C@@H](O)C3)O[C@@H]2c1ccc(O)cc1`: the fluorescence artifact activation was 0% (inactive).

With `COc1ccc(CC/C(C)=N\NC(N)=O)cc1`, the fluorescence artifact activation is 1.07% (inactive).

With `N#Cc1c(NCCCO)nc(-c2ccccc2)c2c1CCCC2`, the fluorescence artifact activation is 4.04% (inactive).

As for `CC(=O)Nc1ccccc1C(=O)C(=O)Nc1ccc(F)c(Cl)c1`, the fluorescence artifact activation is 0.02% (inactive).

Consider `CCN1C(=S)N[C@@H](CCc2ccccc2)[C@H](C(=O)OC)[C@H]1C`, for which the fluorescence artifact activation is 20.1% (active).

As for `CN(C)c1ccc(NC2=C([N+](=O)[O-])CS(=O)(=O)C2)cc1`, the fluorescence artifact activation is 3.15% (inactive).

Take `Cc1cc(C)nc(NC(=O)c2ccc(Cl)c(Cl)c2)n1`: the fluorescence artifact activation is 0.33% (inactive).

With `O=C(CSC1=NS(=O)(=O)c2ccccc2N1)N1CCCCC1`, the fluorescence artifact activation was 1.61% (inactive).

With `Cc1ccc(N2CN(Cc3cccnc3)CNC2=S)cc1`, the fluorescence artifact activation was 0.4% (inactive).

As to `COc1ccc(C2C(C(=O)c3cccs3)=C(O)C(=O)N2c2nncs2)cc1` (stereo not given), the fluorescence artifact activation was 5.56% (inactive).

As to `O=c1oc2ccccc2cc1-c1nc(-c2cccs2)cs1`, the fluorescence artifact activation was -0.04% (inactive).

Turning to `CN(C)c1ccc(/C=C2\NC(=S)N(Cc3ccccc3)C2=O)cc1`, the fluorescence artifact activation was 91.1% (active).

`Cc1c(C(=O)NCc2ccco2)cccc1[N+](=O)[O-]`: the fluorescence artifact activation is 4.18% (inactive).

Take `COc1cc2cc(CN(Cc3cccnc3)C(=O)NCc3ccccc3)c(=O)[nH]c2cc1OC`: the fluorescence artifact activation is 116% (active).

Take `Fc1ccc(C2=CC(c3ccco3)n3ncnc3N2)cc1` (stereo not given): the fluorescence artifact activation was 3.08% (inactive).
